We go through one compound from article PMC8428381 (Journal of Virology, 2021).

SMILES strings stand for the structures. Counter-ions that a name gives are not always drawn.

One assay addresses plasma kallikrein (PK) (Homo sapiens, UniProt P03952). Put plainly: Chromogenic enzyme inhibition assay, plasma kallikrein. The format is biochemical.
Another assay addresses factor XIa (FXIa) (Homo sapiens, UniProt P03951). Briefly: Chromogenic enzyme inhibition assay, factor XIa. The format is biochemical. The method, boiled down:
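Recombinant FXIa serine protease domain expressed in Pichia pastoris X-33. 2 nM enzyme preincubated 15 min at 37°C with a range of test compound concentrations in 0.01 M HEPES, 0.15 M NaCl, pH 7.4, 0.1% BSA. Chromogenic substrate was then added at about its Km. Initial velocities were read at 405 nm, and IC50 came from a sigmoidal nonlinear fit.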

Another assay relates to SARS-CoV-2. The following applies: by acting against TMPRSS2; cited from earlier work.
The target of the next assay is uPA (Homo sapiens, UniProt P00749, C299A/N322Q). Put plainly: Chromogenic enzyme inhibition assay, uPA serine protease domain. The format is biochemical. The method, boiled down:
(§1)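 Serine protease domains (uPA, matriptase) expressed in Pichia pastoris X-33. 2 nM enzyme preincubated 15 min at 37°C with varied test compound in 0.01 M HEPES, 0.15 M NaCl, pH 7.4, 0.1% BSA. Substrate at about Km: S-2444 for uPA, S-2288 for matriptase. Initial rates read at 405 nm; IC50 from a sigmoidal nonlinear fit.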

The target of the next assay is T1, matriptase (Homo sapiens, UniProt Q9Y5Y6).
T1 sequence (Q9Y5Y6 615-854 limits assumed): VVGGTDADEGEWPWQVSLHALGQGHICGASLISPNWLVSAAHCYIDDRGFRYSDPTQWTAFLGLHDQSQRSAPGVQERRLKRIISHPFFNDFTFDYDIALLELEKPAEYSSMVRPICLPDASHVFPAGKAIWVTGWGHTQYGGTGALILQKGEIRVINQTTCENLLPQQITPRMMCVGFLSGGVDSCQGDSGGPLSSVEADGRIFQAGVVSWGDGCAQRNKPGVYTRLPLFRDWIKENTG
Briefly: Chromogenic enzyme inhibition assay, matriptase. The class given is biochemical. The method, boiled down: as §1

A further assay deals with murine uPA (muPA) (Mus musculus, UniProt P06869). Put plainly: Chromogenic enzyme inhibition assay, murine uPA serine protease domain. The format is biochemical. An outline of the steps: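 Mouse uPA serine protease domain, expressed as E. coli BL21(DE3) inclusion bodies, then refolded and purified. 2 nM enzyme preincubated 15 min at 37°C with varied test compound in 0.01 M HEPES, 0.15 M NaCl, pH 7.4, 0.1% BSA. S-2444 then added at about Km. Initial velocities read at 405 nm; IC50 from a sigmoidal nonlinear regression.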
murine uPA (muPA), sequence (P06869 180-426 limits assumed): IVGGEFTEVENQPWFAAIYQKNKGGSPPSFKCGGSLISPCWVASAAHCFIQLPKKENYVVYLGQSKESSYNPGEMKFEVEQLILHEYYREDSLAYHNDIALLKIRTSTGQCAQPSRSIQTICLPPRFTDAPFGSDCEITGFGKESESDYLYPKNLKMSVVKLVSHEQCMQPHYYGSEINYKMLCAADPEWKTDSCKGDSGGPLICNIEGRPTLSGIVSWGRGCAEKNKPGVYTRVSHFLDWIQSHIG

As a reminder, the IC50 is the midpoint of a concentration-inhibition curve. Read a low IC50 as greater potency in that assay.

factor XIa (FXIa), sequence (P03951 388-623 limits assumed): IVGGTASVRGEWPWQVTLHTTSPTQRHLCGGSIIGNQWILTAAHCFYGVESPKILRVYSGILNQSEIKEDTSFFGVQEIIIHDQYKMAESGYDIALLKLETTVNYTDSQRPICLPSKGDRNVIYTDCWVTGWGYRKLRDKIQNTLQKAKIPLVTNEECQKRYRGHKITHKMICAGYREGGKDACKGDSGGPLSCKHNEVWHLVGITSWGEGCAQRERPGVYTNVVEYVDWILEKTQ
plasma kallikrein (PK), sequence (P03952 391-626 limits assumed): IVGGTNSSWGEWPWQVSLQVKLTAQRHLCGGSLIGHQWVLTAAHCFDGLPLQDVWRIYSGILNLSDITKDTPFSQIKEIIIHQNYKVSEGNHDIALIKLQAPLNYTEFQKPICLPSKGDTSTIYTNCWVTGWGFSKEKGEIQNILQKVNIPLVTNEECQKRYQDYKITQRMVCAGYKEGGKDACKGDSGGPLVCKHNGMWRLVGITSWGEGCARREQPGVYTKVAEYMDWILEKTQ

Take `CN(C)C(=O)COC(=O)Cc1ccc(OC(=O)c2ccc(NC(=N)N)cc2)cc1` [camostat, camostat mesylate]: the IC50 on plasma kallikrein (PK) is 10.4 ± 2.7 nM; against factor XIa (FXIa) it was 44.1 ± 1.1 nM; at uPA it was 86.4 ± 9.4 nM; against matriptase, 21.1 ± 3.5 nM; at murine uPA (muPA), 100 ± 41.9 nM. Further, in the assay on SARS-CoV-2, the “SARS-CoV-2 infection of human lung cells” value was “inhibits SARS-CoV-2 infection of human lung cells”.
